From ChEMBL document CHEMBL4765376, “Discovery of an Orally Available Diazabicyclooctane Inhibitor (ETX0282) of Class A, C, and D Serine β-Lactamases” (J Med Chem, 2020)
pKi: −log10 of the molar value. ≈ marks a conversion by molar mass, not a printed value. Calls of active or inactive are those of the source. The rule behind the calls is not given here.

Key:
[1] = Toxicity in dog assessed as adverse effect at 400 to 500 mg/kg, po measured for 14 days; format: organism-based, Canis lupus familiaris; conditions: in vivo, 336 h, dose 400-500 mg/kg, time 14 day
Procedure, shortened: (§1)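 Fourteen-day GLP toxicology study with daily oral administration; NOAEL determined.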

[2] = Drug metabolism assessed as diamine metabolite formation
[3] = test system: Escherichia coli; experiment: Synergistic antibacterial activity against multidrug-resistant Escherichia coli ARC 2687 infected in CD-1 mouse model of neutropenic thigh infection assessed as reduction in colony forming unit in presence of cefpodoxime at 50 to 100 mg/kg, po administered every 6 hrs interval; format: functional; conditions: dose 50-100 mg/kg
Procedure, shortened: (§2)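 Female CD-1 mice (20–22 g, 3/arm) made neutropenic with ip cyclophosphamide, 150 mg/kg on day −4 and 100 mg/kg on day −1. Each thigh received an im inoculum of 5.5 × 10^6–1.6 × 10^7 CFU from saline suspension (OD625 0.1, diluted). Dosing began 2 h post-infection, q6h. Oral agents were given in 0.5% HPMC/0.1% Tween 80; meropenem was given sc in water. Thighs were taken at 24 h, homogenized and plated on TSA (35 °C overnight) for CFU counts.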

[4] = Oral bioavailability in Sprague-Dawley rat at 11.6 mg/kg by LC/MS/MS analysis; format: ADME, organism-based; conditions: in vivo
Procedure, shortened: (§3)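 Jugular vein-cannulated male Sprague Dawley rats (180–200 g, n = 3/route). Intravenous arm: active acid at 10 mg/kg in 0.9% saline, plasma sampled 0.08–8 h. Oral arm: prodrug at a dose equivalent to 10 mg/kg acid in 25:75 PEG 400/WFI, plasma sampled 0.25–24 h. Levels by LC/MS/MS; F = (AUCpo/AUCiv) × 100.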

[5] = Half-life in Sprague-Dawley rat at 11.6 mg/kg, po by LC/MS/MS analysis; format: ADME, organism-based; conditions: in vivo
[6] = AUC in Sprague-Dawley rat at 11.6 mg/kg, po by LC/MS/MS analysis; format: ADME, organism-based; set-up: dose 11.6 mg/kg; conditions: in vivo
[7] = test system: Escherichia coli; experiment: Synergistic antibacterial activity against multidrug-resistant Escherichia coli ARC 2687 infected in CD-1 mouse model of neutropenic thigh infection assessed as reduction in colony forming unit in presence of cefpodoxime at 10 to 100 mg/kg, po administered every 6 hrs interval; format: functional, organism-based; conditions: dose 10-100 mg/kg; procedure, shortened: as §2
[8] = Oral bioavailability in Sprague-Dawley rat at 10 mg/kg by LC/MS/MS analysis; format: ADME, organism-based; conditions: in vivo; procedure, shortened: as §3
[9] = Cmax in Sprague-Dawley rat at 11.6 mg/kg, po by LC/MS/MS analysis; format: ADME, organism-based; set-up: route oral, dose 11.6 mg/kg; conditions: in vivo
[10] = Toxicity in rat assessed as adverse effect at 400 to 500 mg/kg, po measured for 14 days; format: organism-based; conditions: in vivo, 336 h, dose 400-500 mg/kg, time 14 day; procedure, shortened: as §1
[11] = test system: Klebsiella pneumoniae; experiment: Synergistic antibacterial activity against Klebsiella pneumoniae ARC 6098 drug resistant clinical isolates assessed as MIC for cefpodoxime antibacterial activity by CLSI based broth dilution method (Rvb > 64 ug/ml); format: functional
[12] = Clearance in Sprague-Dawley rat at 10 mg/kg, iv by LC/MS/MS analysis; format: ADME, organism-based; conditions: in vivo
Procedure, shortened: (§4)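 Jugular vein-cannulated male Sprague Dawley rats, 180–200 g, n = 3, given 10 mg/kg iv in 0.9% saline. Formulation pH checked at 4–7. […] Half-life taken from linear regression of the semilog concentration–time plot.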

[13] = Protein binding in Sprague-Dawley rat plasma assessed as fraction unbound at 5 to 100 uM; format: ADME, cell-free; conditions: dose 5-100 µM
Procedure, shortened: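 Rat plasma protein binding reported as mean percent unbound across 5–100 μM.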

[14] = test system: Klebsiella pneumoniae; experiment: Synergistic antibacterial activity against Klebsiella pneumoniae ARC 6082 drug resistant clinical isolates assessed as MIC for cefpodoxime antibacterial activity by CLSI based broth dilution method (Rvb > 64 ug/ml); format: functional
[15] = test system: Enterobacter cloacae; experiment: Antibacterial activity against Enterobacter cloacae ARC 6049 drug resistant clinical isolates assessed as reduction in bacterial growth by CLSI based broth dilution method; format: functional
Procedure, shortened: (§5)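 Broth microdilution per CLSI in cation-adjusted Mueller–Hinton broth against drug-resistant clinical isolates; MIC read as the lowest concentration preventing bacterial growth.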

[16] = test system: Escherichia coli; experiment: Antibacterial activity against Escherichia coli ARC 6077 drug resistant clinical isolates assessed as reduction in bacterial growth by CLSI based broth dilution method; format: functional; procedure, shortened: as §5
[17] = Volume of distribution at steady state in Sprague-Dawley rat at 10 mg/kg, iv by LC/MS/MS analysis; format: ADME, organism-based; conditions: in vivo, read-out: Vdss; procedure, shortened: as §4
[18] = test system: Citrobacter freundii; experiment: Synergistic antibacterial activity against Citrobacter freundii ARC 3518 carbapenem resistant clinical isolates assessed as MIC for cefpodoxime antibacterial activity by CLSI based broth dilution method (Rvb > 64 ug/ml); format: functional
[19] = test system: Escherichia coli; experiment: Antibacterial activity against Escherichia coli ARC 6078 drug resistant clinical isolates assessed as reduction in bacterial growth by CLSI based broth dilution method; format: functional; procedure, shortened: as §5
[20] = test system: Enterobacter cloacae; experiment: Synergistic antibacterial activity against Enterobacter cloacae ARC 6049 drug resistant clinical isolates assessed as MIC for cefpodoxime antibacterial activity by CLSI based broth dilution method (Rvb > 64 ug/ml); format: functional
[21] = test system: Klebsiella pneumoniae; experiment: Antibacterial activity against Klebsiella pneumoniae ARC 6082 drug resistant clinical isolates assessed as reduction in bacterial growth by CLSI based broth dilution method; format: functional; procedure, shortened: as §5
[22] = test system: Klebsiella oxytoca; experiment: Synergistic antibacterial activity against Klebsiella oxytoca ARC 5389 carbapenem resistant clinical isolates assessed as MIC for cefpodoxime antibacterial activity by CLSI based broth dilution method (Rvb > 64 ug/ml); format: functional
[23] = test system: Klebsiella pneumoniae; experiment: Antibacterial activity against Klebsiella pneumoniae ARC 6107 carbapenem resistant clinical isolates assessed as reduction in bacterial growth by CLSI based broth dilution method; format: functional; procedure, shortened: as §5
[24] = Renal clearance in Sprague-Dawley rat at 10 mg/kg, iv by LC/MS/MS analysis; format: ADME, organism-based; conditions: in vivo; procedure, shortened: as §4
[25] = test system: Citrobacter freundii; experiment: Antibacterial activity against Citrobacter freundii ARC 3518 carbapenem resistant clinical isolates assessed as reduction in bacterial growth by CLSI based broth dilution method; format: functional; procedure, shortened: as §5
[26] = test system: Klebsiella pneumoniae; experiment: Antibacterial activity against Klebsiella pneumoniae ARC 6098 drug resistant clinical isolates assessed as reduction in bacterial growth by CLSI based broth dilution method; format: functional; procedure, shortened: as §5
[27] = test system: Klebsiella pneumoniae; experiment: Synergistic antibacterial activity against Klebsiella pneumoniae ARC 6107 carbapenem resistant clinical isolates assessed as MIC for cefpodoxime antibacterial activity by CLSI based broth dilution method (Rvb > 64 ug/ml); format: functional
[28] = test system: Enterobacter cloacae; experiment: Antibacterial activity against Enterobacter cloacae ARC 6055 drug resistant clinical isolates assessed as reduction in bacterial growth by CLSI based broth dilution method; format: functional; procedure, shortened: as §5
[29] = test system: Escherichia coli; experiment: Synergistic antibacterial activity against Escherichia coli ARC 6059 drug resistant clinical isolates assessed as MIC for cefpodoxime antibacterial activity by CLSI based broth dilution method (Rvb > 64 ug/ml); format: functional
[30] = test system: Escherichia coli; experiment: Synergistic antibacterial activity against Escherichia coli ARC 6064 drug resistant clinical isolates assessed as MIC for cefpodoxime antibacterial activity by CLSI based broth dilution method (Rvb > 64 ug/ml); format: functional
[31] = Half-life in Sprague-Dawley rat at 10 mg/kg, iv by LC/MS/MS analysis; format: ADME, organism-based; conditions: in vivo; procedure, shortened: as §4
[32] = test system: Escherichia coli; experiment: Synergistic antibacterial activity against Escherichia coli ARC 6077 drug resistant clinical isolates assessed as MIC for cefpodoxime antibacterial activity by CLSI based broth dilution method (Rvb > 64 ug/ml); format: functional
[33] = test system: Enterobacter cloacae; experiment: Synergistic antibacterial activity against Enterobacter cloacae ARC 6055 drug resistant clinical isolates assessed as MIC for cefpodoxime antibacterial activity by CLSI based broth dilution method (Rvb > 64 ug/ml); format: functional
[34] = test system: Klebsiella oxytoca; experiment: Antibacterial activity against Klebsiella oxytoca ARC 5389 carbapenem resistant clinical isolates assessed as reduction in bacterial growth by CLSI based broth dilution method; format: functional; procedure, shortened: as §5
[35] = Drug excretion in Sprague-Dawley rat urine assessed as unchanged drug at 10 mg/kg, iv by LC/MS/MS analysis; format: ADME, organism-based; conditions: read-out: Drug excretion
Procedure, shortened: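 Male Sprague Dawley rats, 10 mg/kg iv in 0.9% saline, n = 3. Urine assayed for unchanged parent drug, reported as percent of the administered iv dose.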

[36] = AUC in Sprague-Dawley rat at 10 mg/kg, iv by LC/MS/MS analysis; format: ADME, organism-based; set-up: dose 10 mg/kg; conditions: in vivo; procedure, shortened: as §4
[37] = test system: Escherichia coli; experiment: Synergistic antibacterial activity against Escherichia coli ARC 6078 drug resistant clinical isolates assessed as MIC for cefpodoxime antibacterial activity by CLSI based broth dilution method (Rvb > 64 ug/ml); format: functional
[38] = test system: Escherichia coli; experiment: Antibacterial activity against Escherichia coli ARC 2687 drug resistant clinical isolates assessed as reduction in bacterial growth by CLSI based broth dilution method; format: functional; procedure, shortened: as §5
[39] = Inhibition of bacterial TEM-1 assessed as equilibrium constant using nitrocefin as chromogenic substrate by absorbance plate reader analysis
[40] = test system: Klebsiella pneumoniae; experiment: Antibacterial activity against Klebsiella pneumoniae ARC 6088 carbapenem-resistant clinical isolates assessed as reduction in bacterial growth by CLSI based broth dilution method; format: functional; procedure, shortened: as §5
[41] = test system: Escherichia coli; experiment: Antibacterial activity against Escherichia coli ARC 6064 drug resistant clinical isolates assessed as reduction in bacterial growth by CLSI based broth dilution method; format: functional; procedure, shortened: as §5
[42] = test system: Klebsiella pneumoniae; experiment: Synergistic antibacterial activity against Klebsiella pneumoniae ARC 6088 carbapenem resistant clinical isolates assessed as MIC for cefpodoxime antibacterial activity by CLSI based broth dilution method (Rvb > 64 ug/ml); format: functional
[43] = Cmax in Sprague-Dawley rat at 10 mg/kg, iv by LC/MS/MS analysis; format: ADME, organism-based; set-up: route intravenous, dose 10 mg/kg; conditions: in vivo; procedure, shortened: as §4
[44] = test system: Escherichia coli; experiment: Antibacterial activity against Escherichia coli ARC 6059 drug resistant clinical isolates assessed as reduction in bacterial growth by CLSI based broth dilution method; format: functional; procedure, shortened: as §5
[45] = test system: Escherichia coli; experiment: In vivo antibacterial activity against multidrug-resistant Escherichia coli ARC 2687 infected in CD-1 mouse model of neutropenic thigh infection assessed as colony forming unit at 600 mg/kg, sc administered at 6 hrs interval relative to pretreatment; format: functional; procedure, shortened: as §2

CC1=C[C@@H](C(N)=O)N2C[C@@H]1N(O[C@H](F)C(=O)OC(C)C)C2=O
Activity [1]: Non-Toxic | Drug metabolism [2]: Metabolite detected | Activity [3]: 1.11 log10CFU/g | bioavailability [4]: 98% | half-life [5]: 66 min | AUC [6]: 7040 ng·h/mL | Activity [7]: Active | bioavailability [8]: 98% | Cmax [9]: 5800 ng/mL | Activity [10]: Non-Toxic

CC1=C[C@H](C(N)=O)N2C[C@@H]1N(O[C@H](F)C(=O)O)C2=O
MIC [11]: 0.125 µg/mL | clearance [12]: 23.1 mL/min/kg | fraction unbound [13]: 91% | MIC [14]: 0.125 µg/mL | MIC [15]: 1 µg/mL (≈ 3.66 µM) | MIC [16]: 4 µg/mL (≈ 14.6 µM) | Vd [17]: 0.7 L/kg | MIC [18]: 0.13 µg/mL | MIC [19]: 0.25 µg/mL (≈ 0.915 µM) | MIC [20]: 0.125 µg/mL | MIC [21]: 64 µg/mL (≈ 234 µM) | Drug metabolism [2]: Metabolite detected | MIC [22]: 0.5 µg/mL | MIC [23]: 4 µg/mL (≈ 14.6 µM) | CL renal [24]: 13.4 mL/min/kg | MIC [25]: 0.25 µg/mL (≈ 0.915 µM) | MIC [26]: 16 µg/mL (≈ 58.6 µM) | MIC [27]: 0.25 µg/mL | MIC [28]: 1 µg/mL (≈ 3.66 µM) | MIC [29]: 0.125 µg/mL | MIC [30]: 0.5 µg/mL | half-life [31]: 24 min | MIC [32]: 0.125 µg/mL | MIC [33]: 0.125 µg/mL | MIC [34]: 16 µg/mL (≈ 58.6 µM) | dose excreted [35]: 60% | AUC [36]: 7190 ng·h/mL | MIC [37]: 0.25 µg/mL | MIC [38]: 0.5 µg/mL (≈ 1.83 µM) | pKi [39]: 9.47 | MIC [40]: 16 µg/mL (≈ 58.6 µM) | MIC [41]: 8 µg/mL (≈ 29.3 µM) | MIC [42]: 0.125 µg/mL | Cmax [43]: 17500 ng/mL | MIC [44]: 16 µg/mL (≈ 58.6 µM)

C[C@@H](O)[C@H]1C(=O)N2C(C(=O)O)=C(S[C@@H]3CN[C@H](C(=O)N(C)C)C3)[C@H](C)[C@H]12 [MEROPENEM]
Activity [45]: -1.46 log10CFU/g
